Converted amounts (≈) assume the structure as drawn.
Assays:
Candida albicans [1] = assay: Antifungal activity against Candida albicans isolate 1 expressing wild type 1,3-beta-glucan synthase grown on AM3 media after 48 hrs by EUCAST microdilution method; format: functional; settings: isolate 1, 24 h, in the assay text read “24 hrs” for “48 hrs”
In short: (§1)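 EUCAST (AFST-EUCAST) broth microdilution with caspofungin at 0.015 to 8 μg/ml final, in AM3 with glucose added to 2% final. Final inoculum was 10⁵ yeast cells/ml, with microplates prepared in batches and stored at −20°C. Plates were incubated at 35°C in humid ambient air and read spectrophotometrically after shaking at 24 h and 48 h. MIC was ≥50% growth reduction versus drug-free well; 90% end point also read at both times.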

Candida albicans [2] = assay: Antifungal activity against Candida albicans isolate 2 expressing wild type 1,3-beta-glucan synthase grown on AM3 media after 48 hrs by EUCAST microdilution method; format: functional; settings: isolate 2, 24 h, in the assay text read “24 hrs” for “48 hrs”; in short: as §1
Candida albicans [3] = assay: Antifungal activity against Candida albicans isolate 15 expressing wild type 1,3-beta-glucan synthase grown on AM3 media after 48 hrs by EUCAST microdilution method; format: functional; settings: isolate 15, 24 h, in the assay text read “24 hrs” for “48 hrs”; in short: as §1
Candida albicans [4] = assay: Antifungal activity against Candida albicans isolate 25 expressing wild type 1,3-beta-glucan synthase grown on AM3 media after 48 hrs by EUCAST microdilution method; format: functional; settings: isolate 25, 24 h, in the assay text read “after 24 hrs” for “after 48 hrs”; in short: as §1
Candida albicans [5] = assay: Antifungal activity against Candida albicans isolate 5 expressing wild type 1,3-beta-glucan synthase grown on AM3 media after 48 hrs by EUCAST microdilution method; format: functional; settings: isolate 5, 24 h, in the assay text read “after 24 hrs” for “after 48 hrs”; in short: as §1
Candida albicans [6] = assay: Antifungal activity against Candida albicans isolate 11 expressing wild type 1,3-beta-glucan synthase grown on AM3 media after 48 hrs by EUCAST microdilution method; format: functional; settings: isolate 11, 24 h, in the assay text read “after 24 hrs” for “after 48 hrs”; in short: as §1
Candida albicans [7] = assay: Antifungal activity against Candida albicans isolate 17 expressing wild type 1,3-beta-glucan synthase grown on AM3 media after 48 hrs by EUCAST microdilution method; format: functional; settings: isolate 17, 24 h, in the assay text read “after 24 hrs” for “after 48 hrs”; in short: as §1
Candida albicans [8] = assay: Antifungal activity against Candida albicans isolate 7 expressing wild type 1,3-beta-glucan synthase grown on AM3 media after 48 hrs by EUCAST microdilution method; format: functional; settings: isolate 7, 24 h, in the assay text read “after 24 hrs” for “after 48 hrs”; in short: as §1
Candida albicans [9] = assay: Antifungal activity against Candida albicans isolate 14 expressing wild type 1,3-beta-glucan synthase grown on AM3 media after 48 hrs by EUCAST microdilution method; format: functional; settings: isolate 14, 24 h, in the assay text read “after 24 hrs” for “after 48 hrs”; in short: as §1
Candida tropicalis [10] = assay: Antifungal activity against Candida tropicalis isolate 1 expressing wild type 1,3-beta-glucan synthase grown on AM3 media after 48 hrs by EUCAST microdilution method; format: functional; settings: isolate 1, 24 h, in the assay text read “24 hrs” for “48 hrs”; in short: as §1
Pichia kudriavzevii = assay: Antifungal activity against Candida krusei ATCC 6258 expressing wild type 1,3-beta-glucan synthase grown on RPMI media after 24 hrs by EUCAST microdilution method; settings: ATCC 6258, 24 h
Candida albicans [11] = assay: Antifungal activity against Candida albicans isolate 18 expressing wild type 1,3-beta-glucan synthase grown on AM3 media after 24 hrs by EUCAST microdilution method; settings: isolate 18, 24 h
Candida albicans [12] = assay: Antifungal activity against Candida albicans isolate 2 expressing wild type 1,3-beta-glucan synthase grown on RPMI media after 24 hrs by EUCAST microdilution method; settings: isolate 2, 24 h
Candida albicans [13] = assay: Antifungal activity against Candida albicans isolate 3 expressing wild type 1,3-beta-glucan synthase grown on RPMI media after 24 hrs by EUCAST microdilution method; settings: isolate 3, 24 h
Candida albicans [14] = assay: Antifungal activity against Candida albicans isolate 4 expressing wild type 1,3-beta-glucan synthase grown on RPMI media after 24 hrs by EUCAST microdilution method; settings: isolate 4, 24 h
Candida albicans [15] = assay: Antifungal activity against Candida albicans isolate 9 expressing wild type 1,3-beta-glucan synthase grown on RPMI media after 24 hrs by EUCAST microdilution method; settings: isolate 9, 24 h
Candida albicans [16] = assay: Antifungal activity against Candida albicans isolate 11 expressing wild type 1,3-beta-glucan synthase grown on RPMI media after 24 hrs by EUCAST microdilution method; settings: isolate 11, 24 h
Candida albicans [17] = assay: Antifungal activity against Candida albicans isolate 12 expressing wild type 1,3-beta-glucan synthase grown on RPMI media after 24 hrs by EUCAST microdilution method; settings: isolate 12, 24 h
Candida albicans [18] = assay: Antifungal activity against Candida albicans isolate 16 expressing wild type 1,3-beta-glucan synthase grown on RPMI media after 24 hrs by EUCAST microdilution method; settings: isolate 16, 24 h
Candida albicans [19] = assay: Antifungal activity against Candida albicans isolate 17 expressing wild type 1,3-beta-glucan synthase grown on RPMI media after 24 hrs by EUCAST microdilution method; settings: isolate 17, 24 h
Candida albicans [20] = assay: Antifungal activity against Candida albicans isolate 19 harboring 1,3-beta-glucan synthase HS1 point mutant grown on AM3 media after 24 hrs by EUCAST microdilution method; settings: isolate 19, 24 h
Candida albicans [21] = assay: Antifungal activity against Candida albicans isolate 20 harboring 1,3-beta-glucan synthase HS1 point mutant grown on RPMI media after 24 hrs by EUCAST microdilution method; settings: isolate 20, 24 h
Candida albicans [22] = assay: Antifungal activity against Candida albicans isolate 21 harboring 1,3-beta-glucan synthase HS1 point mutant grown on RPMI media after 24 hrs by EUCAST microdilution method; settings: isolate 21, 24 h
Candida albicans [23] = assay: Antifungal activity against Candida albicans isolate 22 harboring 1,3-beta-glucan synthase HS1 point mutant grown on RPMI media after 24 hrs by EUCAST microdilution method; settings: isolate 22, 24 h
Candida albicans [24] = assay: Antifungal activity against Candida albicans isolate 23 harboring 1,3-beta-glucan synthase HS2 point mutant grown on RPMI media after 24 hrs by EUCAST microdilution method; settings: isolate 23, 24 h
Candida albicans [25] = assay: Antifungal activity against Candida albicans isolate 24 harboring 1,3-beta-glucan synthase HS1 point mutant grown on RPMI media after 24 hrs by EUCAST microdilution method; settings: isolate 24, 24 h
Candida tropicalis [26] = assay: Antifungal activity against Candida tropicalis isolate 2 harboring 1,3-beta-glucan synthase HS1 point mutant grown on RPMI media after 24 hrs by EUCAST microdilution method; settings: isolate 2, 24 h

CC[C@H](C)C[C@H](C)CCCCCCCCC(=O)N[C@H]1C[C@@H](O)[C@@H](NCCN)NC(=O)[C@@H]2[C@@H](O)CCN2C(=O)[C@H]([C@H](O)CCN)NC(=O)[C@H]([C@H](O)[C@@H](O)c2ccc(O)cc2)NC(=O)[C@@H]2C[C@@H](O)CN2C(=O)[C@H]([C@@H](C)O)NC1=O [CASPOFUNGIN]
MIC (Candida albicans [1]): 0.03 µg/mL (≈ 0.0274 µM) | MIC (Candida albicans [2]): 0.03 µg/mL (≈ 0.0274 µM) | MIC (Candida albicans [3]): 0.03 µg/mL (≈ 0.0274 µM) | MIC (Candida albicans [4]): 0.03 µg/mL (≈ 0.0274 µM) | MIC (Candida albicans [5]): 0.03 µg/mL (≈ 0.0274 µM) | MIC (Candida albicans [6]): 0.03 µg/mL (≈ 0.0274 µM) | MIC (Candida albicans [7]): 0.03 µg/mL (≈ 0.0274 µM) | MIC (Candida albicans [8]): 0.06 µg/mL (≈ 0.0549 µM) | MIC (Candida albicans [9]): 0.03 µg/mL (≈ 0.0274 µM) | MIC (Candida tropicalis [10]): 0.06 µg/mL (≈ 0.0549 µM) | MIC (Pichia kudriavzevii): 1 µg/mL (≈ 0.915 µM) | MIC (Candida albicans [11]): 0.015 µg/mL (≈ 0.0137 µM) | MIC (Candida albicans [12]): 0.25 µg/mL (≈ 0.229 µM) | MIC (Candida albicans [13]): 0.25 µg/mL (≈ 0.229 µM) | MIC (Candida albicans [14]): 0.5 µg/mL (≈ 0.457 µM) | MIC (Candida albicans [15]): 0.5 µg/mL (≈ 0.457 µM) | MIC (Candida albicans [16]): 0.5 µg/mL (≈ 0.457 µM) | MIC (Candida albicans [17]): 0.5 µg/mL (≈ 0.457 µM) | MIC (Candida albicans [18]): 0.5 µg/mL (≈ 0.457 µM) | MIC (Candida albicans [19]): 0.5 µg/mL (≈ 0.457 µM) | MIC (Candida albicans [20]): 0.5 µg/mL (≈ 0.457 µM) | MIC (Candida albicans [21]): 2 µg/mL (≈ 1.83 µM) | MIC (Candida albicans [22]): 2 µg/mL (≈ 1.83 µM) | MIC (Candida albicans [23]): 2 µg/mL (≈ 1.83 µM) | MIC (Candida albicans [24]): 2 µg/mL (≈ 1.83 µM) | MIC (Candida albicans [25]): 4 µg/mL (≈ 3.66 µM) | MIC (Candida tropicalis [26]): 2 µg/mL (≈ 1.83 µM)

Source: ChEMBL document CHEMBL1671620, “Mutations in the fks1 gene in Candida albicans, C. tropicalis, and C. krusei correlate with elevated caspofungin MICs uncovered in AM3 medium using the method of the European Committee on Antibiotic Susceptibility Testing” (2008)
